Key:
Settings in all cases: route intraperitoneal
[1] = tested on: L1210; experiment: The effect of compound on mouse leukemia L1210 tumor (Intraperitoneally implanted)after single dose injected intraperitoneally on day 1 […] at OD of 100 mg/kg; type: functional
[2] = tested on: L1210; experiment: Compound tested for toxicity against mouse leukemia L1210 tumor (Intraperitoneally implanted) after single ip injection on day 1 at optimal dose (OD) of 100 mg/kg on the 5th day after the injection of the compound; (6/6); type: functional
[3] = tested on: L1210; experiment: Effect of compound on mouse leukemia L1210 tumor (Intraperitoneally implanted) after single dose injected intraperitoneally on day 1 recorded as animal weight difference of the treated and the control (T-C) at OD of 100 mg/kg; type: functional
Outline: (§1)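 L1210 leukaemia implanted intraperitoneally in mice. Compound given over a dose range (mg/kg); optimum dose selected. Survivors for toxicity recorded day 5 post-injection. Measures: T – C body weight difference (g), % T/C, and cures, defined as 30-day survivors.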

[4] = tested on: L1210; experiment: Compound tested for activity against mouse leukemia L1210 tumor (Intraperitoneally implanted) after single ip injection on day 1 at optimal dose of 100 mg/kg (Dose range 256-16); type: functional; outline: as §1
[5] = tested on: L1210; experiment: Compound tested for toxicity against mouse leukemia L1210 tumor (Intraperitoneally implanted) after single ip injection on day 1 at optimal dose (OD) of 12.5 mg/kg on the 5th day after the injection of the compound; (5/5)
[6] = tested on: L1210; experiment: Compound tested for activity against mouse leukemia L1210 tumor (Intraperitoneally implanted) after single ip injection on day 1 at optimal dose of 100 mg/kg (Dose range 400-12.5); type: functional; outline: as §1

CCN1CCCC(NC(=O)N(CCCl)N=O)C1.O=C(O)/C=C\C(=O)O (configuration not stated)
T/C [1]: 235% | Survival [2]: 6 | T-C [3]: -5.9 g | Optimal dose [4]: 128 mg/kg

O=C(O)/C=C\C(=O)O.O=NN(CCCl)C(=O)Nc1cccnc1
T/C [1]: 126% | Survival [5]: 5 | Optimal dose [6]: 12.5 mg/kg | T-C [3]: -7 g

CCCCN1CCC(NC(=O)N(CCCl)N=O)CC1.O=C(O)/C=C\C(=O)O
T/C [1]: 197% | Survival [2]: 6 | T-C [3]: -3.9 g | Optimal dose [4]: 64 mg/kg
